Converted amounts (≈) assume the structure as drawn. The source made the active and inactive calls. No cut-off for these calls is given here.

The subject of test [1] is Human alphaherpesvirus 2. The experiment in a line: Tested in vitro for minimum inhibitory activity against Herpes simplex virus type -2 (HSV-2). It is filed as functional.
The species entered for test [2] is Mus musculus. The test is described as follows: Effect on the survival rate of mice infected intravaginally with Herpes simplex virus type -2 (HSV-2) at 10% dosage twice in a day. It is filed as functional. The essentials:
(§1)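 Mice infected intravaginally with a tampon (dental pellet) saturated with HSV suspension. Aqueous drug solution given intravaginally b.i.d. on cotton tampons, starting 4 h postinfection. Each tampon stayed in 24 h, was re-moistened with 0.02 mL drug 6 h after insertion, and was replaced daily. Deaths were recorded daily to 14 days. Read-out: % survival and average survival time, with survivors scored >14 days.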

The species named for test [3] is Mus musculus. The experiment in a line: Effect on the survival rate of mice infected intravaginally with Herpes simplex virus type -2 (HSV-2) at 5% dosage twice in a day. In kind it is functional. The method, boiled down:
as §1

For test [4], the system named is Human alphaherpesvirus 2. The test is described as follows: Tested in vitro for minimum inhibitory activity against Herpes simplex virus type -2 (HSV-2); Inactive. It is filed as functional, organism-based.
In test [5] the test system is Mus musculus. The test is described as follows: Effect on the survival rate of mouse infected with herpes genitalis (HSV-2) administered intravaginally at 2% dosage twice in a day. It is filed as functional. The essentials: (§2)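 HSV-2 mouse genital model, infected intravaginally. Drug prepared in water + 1% gum tragacanth and given intravaginally b.i.d. via saturated cotton tampons, starting 4 h postinfection. Tampons were re-dosed with 0.02 mL 6 h after insertion and replaced daily. Test ended at day 14, with survivors assigned survival time >14 days. Read-out: % survival and average survival time.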

Test [6] relates to Mus musculus. The experiment in a line: Effect on the survival rate of mouse infected with herpes genitalis (HSV-2) administered intravaginally at 5% dosage twice in a day. In kind it is functional. The essentials:
as §2

For test [7], the species on record is Mus musculus. The experiment in a line: Effect on the survival rate of mice infected intravaginally with Herpes simplex virus type -2 (HSV-2) at 1.25% dosage twice in a day. It is filed as functional. The method, boiled down: as §1
The species named for test [8] is Mus musculus. The experiment in a line: Effect on the survival rate of mice infected intravaginally with Herpes simplex virus type -2 (HSV-2) at 2.5% dosage twice in a day. It is filed as functional. The method, boiled down:
as §1

Compound `COc1ccc(OCCCCCCCc2c(C)nn(C)c2C)c(Cl)c1` returned an MIC in the test with Human alphaherpesvirus 2 [1] of 0.7 µg/mL (≈ 1.92 µM). In the test filed under Mus musculus [2], this compound came in with an Average survival above 10 days and a Survival of 30%. For the same compound, in the test filed under Mus musculus [3], the Average survival is above 7 days and the Survival is reported as 10%. The compound `CCc1n[nH]c(CC)c1CCCCCCOc1ccc(Cl)cc1` displayed an MIC in the test on Human alphaherpesvirus 2 [1] of 6 µg/mL (≈ 17.9 µM). Take `CCc1nn(CCN(C)C)c(CC)c1CCCCCCOc1ccc(OC)cc1Cl`: in the test on Human alphaherpesvirus 2 [1], the MIC came to 6 µg/mL (≈ 13.8 µM). For the compound `CCc1n[nH]c(CC)c1CCCCCCOc1ccc(Br)cc1`, the MIC result in the test with Human alphaherpesvirus 2 [4] was “inactive”.

For the compound `CCc1nn(-c2ccccc2)c(CC)c1CCCCCCOc1ccc(OC)cc1Cl`, the MIC in the test on Human alphaherpesvirus 2 [1] stood at 3 µg/mL (≈ 6.8 µM). On to `CCc1n[nH]c(CC)c1CCCCCCOc1ccc(SC)cc1Cl`, for which the MIC entry in the test on Human alphaherpesvirus 2 [4] is “inactive”. In the test on Human alphaherpesvirus 2 [1], `COc1ccc(OCCCCCCc2c(C)n[nH]c2C)c(Cl)c1` showed an MIC of 3 µg/mL (≈ 8.91 µM). Take `O=c1[nH]c(=O)n([C@H]2C[C@H](O)[C@@H](CO)O2)cc1I` [IDOXURIDINE]: in the test with Mus musculus [5], the Average survival was above 11 days and the Survival is reported as 40%. Besides, in the test on Mus musculus [6], the Average survival is above 9 days and the Survival was 10%. Compound `CCCCn1nc(C)c(CCCCCCOc2ccc(OC)cc2Cl)c1C` came in with an MIC against Human alphaherpesvirus 2 [1] of 6 µg/mL (≈ 15.3 µM). Still for that read-out and setting: under `CCc1nn(CCO)c(CC)c1CCCCCCOc1ccc(OC)cc1Cl` stands 12 µg/mL (≈ 29.3 µM). Still for that read-out and setting: the figure for `COc1ccc(OCCCCCCc2c(-c3ccccc3)n[nH]c2-c2ccccc2)c(Cl)c1` is 3 µg/mL (≈ 6.51 µM). Regarding `CCc1nn(CC(F)(F)F)c(CC)c1CCCCCCOc1ccc(OC)cc1Cl`, the MIC result in the test on Human alphaherpesvirus 2 [4] was “inactive”. In the test with Human alphaherpesvirus 2 [1], `COc1ccc(OCCCCCCc2c(C)nn(C)c2C)c(Cl)c1` had an MIC of 0.7 µg/mL (≈ 1.99 µM). Consider `CCc1n[nH]c(CC)c1CCCCCCOc1ccccc1`, for which the MIC result in the test with Human alphaherpesvirus 2 [4] was “inactive”. On to `CCc1n[nH]c(CC)c1CCCCCOc1ccc(OC)cc1Cl`, for which the MIC in the test with Human alphaherpesvirus 2 [1] came to 6 µg/mL (≈ 17.1 µM). `CCc1nn(C)c(CC)c1CCCCCCOc1ccc(OC)cc1Cl`: the MIC against Human alphaherpesvirus 2 [1] was 6 µg/mL (≈ 15.8 µM). As to `CCOC(=O)Cn1nc(CC)c(CCCCCCOc2ccc(OC)cc2Cl)c1CC`, the MIC in the test with Human alphaherpesvirus 2 [1] came out at 6 µg/mL (≈ 13.3 µM). Same read-out and setting: under `CCc1n[nH]c(CC)c1CCCCCCOc1ccc([S+](C)[O-])cc1Cl` (stereo not drawn) stands 3 µg/mL (≈ 7.56 µM). On to `CCc1n[nH]c(CC)c1CCCCCCOc1cc(Cl)c(OC)cc1Cl`, for which the MIC entry in the test on Human alphaherpesvirus 2 [4] is “inactive”. The same measure, in the same setting: the entry for `CCc1n[nH]c(CC)c1CCCCCCOc1ccc(OC)cc1` is “inactive”. As for `CCc1nn(C)c(CC)c1CCCCCOc1ccc(OC)cc1Cl`, the MIC against Human alphaherpesvirus 2 [1] came out at 3 µg/mL (≈ 8.22 µM). Same read-out and setting: the figure for `CCc1n[nH]c(CC)c1CCCCCCCOc1ccc(OC)cc1Cl` is 6 µg/mL (≈ 15.8 µM). As to `CCc1nn(C(C)=O)c(CC)c1CCCCCCOc1ccc(OC)cc1Cl`, the MIC entry with Human alphaherpesvirus 2 [4] was “inactive”. In the test on Mus musculus [5], `Nc1ncnc2c1ncn2[C@@H]1O[C@H](CO)[C@@H](O)[C@@H]1O` [VIDARABINE] returned an Average survival above 9 days and a Survival of 10%. In the test on Mus musculus [6], this compound showed an Average survival above 13 days and a Survival of 60%.

In the test with Human alphaherpesvirus 2 [1], `CCc1n[nH]c(CC)c1CCCCOc1ccc(OC)cc1Cl` had an MIC of 6 µg/mL (≈ 17.8 µM). In turn, `CCc1n[nH]c(CC)c1CCCCCCOc1ccc(O)cc1Cl` gave an MIC with Human alphaherpesvirus 2 [1] of 12 µg/mL (≈ 34.2 µM). In turn, `CCCn1nc(C)c(CCCCCCOc2ccc(OC)cc2Cl)c1C` registered an MIC against Human alphaherpesvirus 2 [1] of 1.5 µg/mL (≈ 3.96 µM). For `CCc1n[nH]c(CC)c1CCCCCCOc1ccc(OC)cc1Cl`, the MIC in the test with Human alphaherpesvirus 2 [1] stood at 6 µg/mL (≈ 16.4 µM). Moreover, the Average survival in the test filed under Mus musculus [7] is above 10 days; in the test listed under Mus musculus [8], above 11 days; in the test filed under Mus musculus [3], above 11 days. The results for the Survival in the test filed under Mus musculus [7], in the test filed under Mus musculus [8] and in the test filed under Mus musculus [3] were 30%, 40% and 60%, respectively.

`CCc1nn(-c2ccccn2)c(CC)c1CCCCCCOc1ccc(OC)cc1Cl`: the MIC with Human alphaherpesvirus 2 [1] came to 6 µg/mL (≈ 13.6 µM). With `CCn1nc(C)c(CCCCCCOc2ccc(OC)cc2Cl)c1C`, the MIC in the test on Human alphaherpesvirus 2 [1] is 0.7 µg/mL (≈ 1.92 µM). Besides, the figures for the Average survival in the test listed under Mus musculus [2] and in the test listed under Mus musculus [3] were above 9 days and above 10 days, respectively. Besides, the Survival in the test listed under Mus musculus [2] and in the test listed under Mus musculus [3] was 30% throughout. As to `CCc1nn(C(=O)CCCN2CCOCC2)c(CC)c1CCCCCCOc1ccc(OC)cc1Cl`, the MIC against Human alphaherpesvirus 2 [1] amounted to 3 µg/mL (≈ 5.77 µM). For `CCc1n[nH]c(CC)c1CCCCCCOc1ccc([N+](=O)[O-])cc1Cl`, in the test with Human alphaherpesvirus 2 [4], the MIC result is “inactive”.

As to `CCc1nn(CC(=O)O)c(CC)c1CCCCCCOc1ccc(OC)cc1Cl`, the MIC entry in the test on Human alphaherpesvirus 2 [4] is “inactive”.

For the origin of these results see ChEMBL document CHEMBL1121642, “Synthesis and antiherpetic activity of some 4-[(aryloxy)alkyl]pyrazoles” (1981).
